ChEMBL document CHEMBL3124742, “Synthesis and biological evaluation of new carbohydrate-substituted indenoisoquinoline topoisomerase I inhibitors and improved syntheses of the experimental anticancer agents indotecan (LMP400) and indimitecan (LMP776)” (J Med Chem, 2014)
Calls of active or inactive are those of the source. No cut-off for these calls is given here.

Legend:
[1] = target: Tyrosyl-DNA phosphodiesterase 1 (Homo sapiens, UniProt Q9NUW8); assay: Inhibition of recombinant TDP1 (unknown origin) using N14Y as substrate after 15 mins by PAGE analysis
Procedure, shortened: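 Substrate is a 5'-[32P]-labelled single-stranded oligonucleotide with a 3'-phosphotyrosine (N14Y). It is incubated with 5 pM recombinant TDP1 ± test compound for 15 min at room temperature. Read-out is a gel.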

[2] = target: T1, DNA topoisomerase 1 (Homo sapiens) (UniProt P11387); assay: Inhibition of recombinant topoisomerase-1 (unknown origin) assessed as inhibition of 3'-[32P]-labeled DNA cleavage at 0.1 to 100 uM after 20 mins by PAGE analysis relative to control
T1 sequence (whole entry): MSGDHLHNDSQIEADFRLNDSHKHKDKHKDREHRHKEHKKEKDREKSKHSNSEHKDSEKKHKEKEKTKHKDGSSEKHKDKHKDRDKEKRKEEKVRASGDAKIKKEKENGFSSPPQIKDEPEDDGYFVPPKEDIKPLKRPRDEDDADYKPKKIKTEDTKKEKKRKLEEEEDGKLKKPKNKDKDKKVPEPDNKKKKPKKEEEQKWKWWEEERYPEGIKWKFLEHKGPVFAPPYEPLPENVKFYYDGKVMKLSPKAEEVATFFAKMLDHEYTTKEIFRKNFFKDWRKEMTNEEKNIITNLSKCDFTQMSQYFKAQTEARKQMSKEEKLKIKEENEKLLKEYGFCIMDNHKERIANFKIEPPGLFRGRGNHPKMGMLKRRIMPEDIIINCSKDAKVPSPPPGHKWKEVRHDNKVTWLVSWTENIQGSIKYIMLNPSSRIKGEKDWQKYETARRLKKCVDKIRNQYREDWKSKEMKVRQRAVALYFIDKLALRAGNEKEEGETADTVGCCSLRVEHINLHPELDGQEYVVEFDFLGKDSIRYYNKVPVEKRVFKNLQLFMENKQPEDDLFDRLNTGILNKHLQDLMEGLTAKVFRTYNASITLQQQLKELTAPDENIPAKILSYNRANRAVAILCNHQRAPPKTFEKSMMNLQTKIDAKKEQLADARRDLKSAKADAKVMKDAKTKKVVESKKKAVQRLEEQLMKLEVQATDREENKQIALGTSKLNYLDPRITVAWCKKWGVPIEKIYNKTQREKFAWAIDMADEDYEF

MCF7 = assay: Growth inhibition of human MCF7 cells; assay type: functional
Procedure, shortened: (§1)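 NCI-60 five-dose testing, 10^-8 to 10^-4 M, given only to compounds with significant growth inhibition in the 10 μM one-dose screen. Five-dose assay may be repeated.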

DU-145 = assay: Growth inhibition of human DU145 cells; assay type: functional; procedure, shortened: as §1
SN12C = assay: Growth inhibition of human SN12C cells; assay type: functional; procedure, shortened: as §1
OVCAR-3 = assay: Growth inhibition of human OVCAR3 cells; assay type: functional; procedure, shortened: as §1
[3] = Growth inhibition of human SF539 cells; assay type: functional; conditions: SF-539; procedure, shortened: as §1
HOP-62 = assay: Growth inhibition of human HOP62 cells; assay type: functional; procedure, shortened: as §1
[4] = Cytotoxicity against human NCI60 cells assessed as cell growth at 10 uM relative to vehicle-treated control; assay type: functional; conditions: read-out: Activity
Procedure, shortened: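 NCI-60 one-dose screen: roughly 60 human cancer cell lines exposed to 10^-5 M (10 μM) compound. Value is growth percent of treated cells relative to vehicle-treated control, averaged across the panel.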

UACC-62 = assay: Growth inhibition of human UACC62 cells; assay type: functional; procedure, shortened: as §1
HCT-116 = assay: Growth inhibition of human HCT116 cells; assay type: functional; procedure, shortened: as §1

Chain of Tyrosyl-DNA phosphodiesterase 1 (Q9NUW8 whole entry): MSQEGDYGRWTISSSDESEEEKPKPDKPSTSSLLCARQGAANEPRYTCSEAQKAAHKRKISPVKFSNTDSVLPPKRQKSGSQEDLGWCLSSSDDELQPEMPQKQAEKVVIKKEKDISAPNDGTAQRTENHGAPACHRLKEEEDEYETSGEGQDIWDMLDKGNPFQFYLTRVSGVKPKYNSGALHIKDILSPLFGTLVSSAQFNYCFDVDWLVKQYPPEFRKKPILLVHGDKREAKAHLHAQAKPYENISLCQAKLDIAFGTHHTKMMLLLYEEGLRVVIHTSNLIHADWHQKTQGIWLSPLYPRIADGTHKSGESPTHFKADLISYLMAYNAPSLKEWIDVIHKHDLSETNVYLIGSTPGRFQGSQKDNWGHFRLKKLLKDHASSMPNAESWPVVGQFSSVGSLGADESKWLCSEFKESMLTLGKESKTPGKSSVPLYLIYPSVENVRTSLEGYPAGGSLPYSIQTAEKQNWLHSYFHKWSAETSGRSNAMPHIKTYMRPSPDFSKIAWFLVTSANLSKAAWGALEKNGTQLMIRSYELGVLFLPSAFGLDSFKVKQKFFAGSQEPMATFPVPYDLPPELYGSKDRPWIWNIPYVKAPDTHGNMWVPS

| SMILES | IC50 [1] [nM] | inhibition [2] | GI50 (MCF7) [nM] | GI50 (DU-145) [nM] | GI50 (SN12C) [nM] | GI50 (OVCAR-3) [nM] | GI50 [3] [nM] | GI50 (HOP-62) [nM] | growth at 10 µM [4] [%] | GI50 (UACC-62) [nM] | GI50 (HCT-116) [nM] |
| --- | --- | --- | --- | --- | --- | --- | --- | --- | --- | --- | --- |
| O=C1c2ccccc2-c2c1c1ccc([N+](=O)[O-])cc1c(=O)n2C[C@H](O)[C@@H](O)[C@@H](O)[C@H](O)CO | > 111000 | Active | 2950 | 9550 | 4270 | 6030 | 2570 | 5130 | 51.5 | – | – |
| COc1cc2c3c(n(C[C@@H](O)[C@@H](O)[C@H](O)CO)c(=O)c2cc1OC)-c1cc2c(cc1C3=O)OCO2 | > 111000 | Active | 79 | 2510 | 457 | 794 | 214 | 676 | 34.7 | 195 | 891 |
| O=C1c2ccccc2-c2c1c1ccc([N+](=O)[O-])cc1c(=O)n2CC(O)CO (racemic) | > 111000 | 75% | 60 | 363 | 355 | 479 | 339 | 324 | -17.5 | – | 138 |
| COc1cc2c3c(n(C[C@@H]4O[C@H](CO)[C@@H](O)[C@H](O)[C@H]4O)c(=O)c2cc1OC)-c1cc2c(cc1C3=O)OCO2 | – | 50% | – | – | – | – | – | – | 97.7 | – | – |
| COc1cc2c3c(n(C[C@H](O)[C@@H](O)[C@H](O)CO)c(=O)c2cc1OC)-c1cc2c(cc1C3=O)OCO2 | > 111000 | Active | 34 | 138 | 85 | 96 | 21 | 27 | 5.32 | 52 | 59 |
| COc1cc2c3c(n(C[C@H](O)CO)c(=O)c2cc1OC)-c1cc2c(cc1C3=O)OCO2 | > 111000 | Active | 10 | 34 | 30 | 48 | 25 | 28 | 7.1 | 17 | 21 |
| O=C1c2ccccc2-c2c1c1ccc([N+](=O)[O-])cc1c(=O)n2C[C@@H](O)[C@H](O)[C@H](O)CO | – | Active | 912 | 3160 | – | 1700 | 1450 | 1910 | -9.21 | – | 1350 |
| COc1cc2c3c(n(C[C@H](O)[C@@H](O)[C@@H](O)[C@H](O)CO)c(=O)c2cc1OC)-c1cc2c(cc1C3=O)OCO2 | – | 50% | – | – | – | – | – | – | 82.3 | – | – |
| O=C1c2ccccc2-c2c1c1ccc([N+](=O)[O-])cc1c(=O)n2C[C@H](O)[C@@H](O)[C@H](O)CO | – | Active | 96 | 457 | 295 | 407 | 214 | 363 | -14.6 | – | 141 |
| COc1cc2c3c(n(C[C@@H](O)[C@H](O)[C@H](O)CO)c(=O)c2cc1OC)-c1cc2c(cc1C3=O)OCO2 | > 111000 | 75% | 148 | 50100 | 234 | 50100 | 174 | 50100 | 52.8 | 155 | 355 |
| O=C1c2ccccc2-c2c1c1ccc([N+](=O)[O-])cc1c(=O)n2C[C@H](O)[C@H](O)[C@H](O)CO | > 111000 | Active | 145 | 550 | 380 | 525 | 234 | 407 | -27.5 | – | 219 |
| COc1cc2c3c(n(CC(O)CO)c(=O)c2cc1OC)-c1cc2c(cc1C3=O)OCO2 (racemic) | > 111000 | Active | 21 | 36 | 35 | 52 | 23 | 31 | 27.1 | – | 26 |
| COc1cc2c3c(n(C[C@@H](O)[C@@H](O)[C@H](O)[C@H](O)CO)c(=O)c2cc1OC)-c1cc2c(cc1C3=O)OCO2 | > 111000 | Active | – | – | – | – | – | – | 79.5 | – | – |
| COc1cc2c3c(n(C[C@@H](O)CO)c(=O)c2cc1OC)-c1cc2c(cc1C3=O)OCO2 | > 111000 | Active | 29 | 40 | 37 | – | 32 | 36 | 31.6 | – | 36 |
| O=C1c2ccccc2-c2c1c1ccc([N+](=O)[O-])cc1c(=O)n2C[C@@H]1O[C@H](CO)[C@@H](O)[C@H](O)[C@H]1O | – | 50% | – | – | – | – | – | – | 77.4 | – | – |
| O=C1c2ccccc2-c2c1c1ccc([N+](=O)[O-])cc1c(=O)n2C[C@@H](O)CO | > 111000 | 75% | 56 | 427 | 380 | 398 | 309 | 347 | -27 | – | 138 |
| O=C1c2ccccc2-c2c1c1ccc([N+](=O)[O-])cc1c(=O)n2C[C@@H](O)[C@@H](O)[C@H](O)CO | – | Active | 501 | 3470 | 2690 | 2140 | 1740 | – | -16.1 | 1100 | 1200 |
| O=C1c2ccccc2-c2c1c1ccc([N+](=O)[O-])cc1c(=O)n2C[C@@H](O)[C@@H](O)[C@H](O)[C@H](O)CO | – | Active | 724 | > 100000 | – | 5250 | 3390 | > 100000 | 73.2 | 3470 | – |
| COc1cc2c3c(n(C[C@H](O)[C@H](O)[C@H](O)CO)c(=O)c2cc1OC)-c1cc2c(cc1C3=O)OCO2 | – | 75% | 59 | 479 | 229 | 22 | 28 | 251 | 46.9 | 62 | 148 |
| COc1cc2c3c(n(C[C@H](O)[C@@H](O)[C@H](O)[C@H](O)CO)c(=O)c2cc1OC)-c1cc2c(cc1C3=O)OCO2 | > 111000 | 75% | – | – | – | – | – | – | 87.5 | – | – |
